# According to paper PMC12926890 (Molecular pharmaceutics, 2024):
# Columns and labels:
# Format in all cases: cell-based, human
# hCMEC/D3 monolayers [1] = experiment: F-Aβ42 cellular uptake by flow cytometry; details: 1 μM SB203580 30 min, then 60 min with 1 μM F-Aβ42
# Outline: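 hCMEC/D3 monolayers grown on collagen-coated 6-well plates, seeded at about 25,000 cells/cm², cultured 5−7 days at 37 °C and 5% CO₂ to confluency, then moved to 1% serum medium the day before. Cells were pretreated 30 min with 1 μM p38 inhibitor, then exposed 60 min to 1 μM FITC-Aβ₄₂. Read-out was the median fluorescence intensity of the cell population by flow cytometry, compared by unpaired two-tailed t test.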
# hCMEC/D3 monolayers [2] = experiment: F-Aβ42 intracellular accumulation by confocal microscopy; details: 1 μM SB203580 30 min, then 60 min with 1 μM F-Aβ42
# Outline: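 Monolayers were grown on collagen-coated 8-well chambered slides, cultured 5−7 days at 37 °C and 5% CO₂, then held in 1% serum medium overnight. They received 1 μM p38 inhibitor for 30 min, then 1 μM FITC-Aβ₄₂ for 60 min. Cells were washed three times with ice-cold PBS, fixed in 4% paraformaldehyde for 20 min at room temperature, and DAPI-stained (300 nM, 10 min). They were then mounted and imaged by confocal SIM super-resolution.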
# p38 MAPK = experiment: RPPA proteomics assay of p38 phosphorylation; details: BBB endothelial (hCMEC/D3) cells exposed to Aβ42
p38 MAPK kinase activation (RPPA) (p38 MAPK),Molecule,"F-Aβ42 uptake by hCMEC/D3 cells (flow cytometry, MFI) (hCMEC/D3 monolayers [1])",fluorescent intensity of F-Aβ42 in the cytoplasm (confocal microscopy) (hCMEC/D3 monolayers [2])
–,C[S+]([O-])c1ccc(-c2nc(-c3ccncc3)c(-c3ccc(F)cc3)[nH]2)cc1 (stereo not drawn) [SB203580],significantly reduced,substantial reduction
significantly activated,Aβ42: unlabeled amyloid-β 42 peptide custom synthesized by AAPPTec,–,–
